# Laboratory results published in publication PMC7379967 (The Febs Journal, 2018).
# Target: human neutrophil proMMP‐9 (Homo sapiens, UniProt P14780)
# Type: biochemical
# Settings: zymography
# Summary of the method: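 Neutrophil proMMP-9 was incubated with recombinant human MMP-3 catalytic domain (enzyme/substrate 1/20), either alone or with galectin-3 (proMMP-9/galectin-3 1/10). Samples were taken at 0, 0.16, 0.5, 1, 2 and 3 h. Galectins were expressed in E. coli BL21-AI and affinity-purified on α-lactose agarose. Conversion to active MMP-9 was read by gelatin zymography, with recombinant proMMP-9 standard loaded as a reference.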
# Sequence of human neutrophil proMMP‐9 (P14780 20-707 limits assumed): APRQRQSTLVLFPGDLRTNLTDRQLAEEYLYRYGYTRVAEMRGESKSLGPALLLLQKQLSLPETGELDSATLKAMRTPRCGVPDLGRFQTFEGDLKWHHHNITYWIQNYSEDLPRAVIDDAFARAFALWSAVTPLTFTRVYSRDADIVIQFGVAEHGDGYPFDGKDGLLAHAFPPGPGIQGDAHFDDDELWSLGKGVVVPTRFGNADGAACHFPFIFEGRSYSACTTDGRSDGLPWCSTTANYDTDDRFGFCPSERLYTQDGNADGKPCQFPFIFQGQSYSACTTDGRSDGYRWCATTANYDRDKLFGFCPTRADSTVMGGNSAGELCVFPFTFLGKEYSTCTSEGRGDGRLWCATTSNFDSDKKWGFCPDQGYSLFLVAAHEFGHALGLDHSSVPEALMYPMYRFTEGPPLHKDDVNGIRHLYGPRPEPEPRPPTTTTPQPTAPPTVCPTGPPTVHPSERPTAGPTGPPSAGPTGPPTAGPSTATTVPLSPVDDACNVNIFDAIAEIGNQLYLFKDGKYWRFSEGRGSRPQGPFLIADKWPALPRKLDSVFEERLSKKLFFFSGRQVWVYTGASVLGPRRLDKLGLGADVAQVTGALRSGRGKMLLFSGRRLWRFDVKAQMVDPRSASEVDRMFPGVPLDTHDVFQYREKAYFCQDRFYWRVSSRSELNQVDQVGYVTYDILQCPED
substance,measurement,setting,value
"galectin‐3: human galectin‐3 (Met1‐Ile250) fused to C‐terminal tag SG(H)6SC, expressed in E. coli",effect on stepwise activation of neutrophil proMMP‐9 by MMP‐3,"cdMMP‐3 1/20, proMMP‐9/galectin‐3 1/10, 0-3 h, Fig. 9A",reduced
same,"effect on activation of neutrophil proMMP‐9 by MMP‐3, overnight incubation","overnight, proMMP‐9/galectin‐3 1/10, Fig. 9B",prevented activation by MMP‐3
